ChEMBL document CHEMBL4725432, “Dethioacylation by Sirtuins 1-3: Considerations for Drug Design Using Mechanism-Based Sirtuin Inhibition” (ACS Med Chem Lett, 2020)
pIC50: −log10 of the molar value. Where a name gives a salt, the structure may show the parent alone. Active and inactive are the calls of the source. The calls are words filed in the database; no cut-off is given here. Non-standard residues stand in square brackets, D forms with d. Residues, ends and D or L forms follow the SMILES beside them. *: point of attachment. Lys(Thioacetyl) = CC(=S)NCCCC[C@H](N)C(=O)O; AMC = Cc1cc(=O)oc2cc(N*)ccc12; Cbz = O=C(OCc1ccccc1)*; Tfa = O=C(C(F)(F)F)*; NHiPr = CC(C)N*

What was measured:
[1] = system: HEK293; test: Inhibition of deacetylation activity in HEK293 cell lysate incubated with substrate for 2 hrs at 50 uM measured after 90 mins by fluorescence assay; type: functional, subcellular; conditions: Homo sapiens
Method in brief: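 Fluorogenic thioacyl or acyl lysine-AMC substrates incubated with fresh HEK293 cell lysate (~65 μg). Deacylation measured by fluorescence. Two independent experiments in duplicate, standard deviation.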

[2] = target: T1, NAD-dependent protein deacetylase sirtuin-3, mitochondrial (Homo sapiens) (UniProt Q9NTG7); test: Inhibition of human recombinant N-terminal GST-tagged SIRT3 (102 to 399 residues) deacetylation activity in presence of substrate and NAD+ at 15 uM after 60 mins measured by reversed-phase UPLC-MS analysis relative to control
T1 sequence (whole entry): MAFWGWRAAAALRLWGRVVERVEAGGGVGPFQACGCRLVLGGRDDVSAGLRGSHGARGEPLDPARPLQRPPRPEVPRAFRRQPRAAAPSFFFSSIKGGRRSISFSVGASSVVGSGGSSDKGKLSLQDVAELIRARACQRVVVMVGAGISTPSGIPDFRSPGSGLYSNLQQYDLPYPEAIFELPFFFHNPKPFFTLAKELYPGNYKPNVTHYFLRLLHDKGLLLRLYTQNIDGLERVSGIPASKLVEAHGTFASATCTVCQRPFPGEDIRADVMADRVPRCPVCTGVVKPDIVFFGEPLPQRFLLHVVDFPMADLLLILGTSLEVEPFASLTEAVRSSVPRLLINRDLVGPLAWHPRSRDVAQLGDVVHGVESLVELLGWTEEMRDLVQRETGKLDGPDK

[3] = target: T2, NAD-dependent protein deacetylase sirtuin-1 (Homo sapiens) (UniProt Q96EB6); test: Inhibition of human recombinant N-terminal GST-tagged SIRT1 (193 to 741 residues) deacetylation activity in presence of substrate and NAD+ at 15 uM after 60 mins by reversed-phase UPLC-MS analysis relative to control
T2 sequence (whole entry): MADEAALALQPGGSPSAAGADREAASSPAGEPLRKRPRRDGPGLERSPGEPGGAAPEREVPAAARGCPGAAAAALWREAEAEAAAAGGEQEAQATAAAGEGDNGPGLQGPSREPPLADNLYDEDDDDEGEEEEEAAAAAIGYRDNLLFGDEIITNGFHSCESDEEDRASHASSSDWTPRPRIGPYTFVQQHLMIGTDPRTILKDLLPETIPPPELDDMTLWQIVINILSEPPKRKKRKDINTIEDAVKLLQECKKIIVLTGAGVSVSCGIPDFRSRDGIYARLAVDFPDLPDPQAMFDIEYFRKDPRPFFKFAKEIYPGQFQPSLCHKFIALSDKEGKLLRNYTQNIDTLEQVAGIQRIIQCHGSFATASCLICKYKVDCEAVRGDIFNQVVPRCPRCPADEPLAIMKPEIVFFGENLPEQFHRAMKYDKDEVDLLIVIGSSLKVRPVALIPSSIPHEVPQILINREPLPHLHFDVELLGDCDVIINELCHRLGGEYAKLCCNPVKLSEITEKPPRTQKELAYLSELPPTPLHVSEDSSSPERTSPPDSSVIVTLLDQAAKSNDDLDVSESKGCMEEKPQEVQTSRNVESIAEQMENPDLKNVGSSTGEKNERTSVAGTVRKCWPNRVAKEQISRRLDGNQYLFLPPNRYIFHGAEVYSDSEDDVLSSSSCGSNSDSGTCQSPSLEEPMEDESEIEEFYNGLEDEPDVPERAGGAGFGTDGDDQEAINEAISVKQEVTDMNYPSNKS

[4] = target: T2, NAD-dependent protein deacetylase sirtuin-1 (Homo sapiens); test: Inhibition of human N-terminal GST-tagged SIRT1 (193 to 741 residues) expressed in Escherichia coli preincubated with NAD+ for 30 mins using Ac-Gln-Pro-Lys-Lys(Ac)-AMC (oxo-10) as substrate at 1 to 100 uM measured after 90 mins by fluorescence assay; conditions: dose microM 1-100, time 120.0 min
Method in brief: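 Recombinant SIRT1 (100 nM) preincubated 30 min with compound, either with or without NAD+ (500 μM), before the fluorogenic deacetylation read-out. Single-dose %-inhibition. Two independent experiments in duplicate, standard deviation.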

[5] = target: T3, NAD-dependent protein deacetylase sirtuin-1 (Homo sapiens, UniProt Q96EB6); test: Inhibition of human recombinant N-terminal GST-tagged SIRT1 (193 to 741 residues) expressed in Escherichia coli using Ac-Gln-Pro-Lys-Lys(Ac)-AMC (oxo-10) as substrate by fluorescence assay
T3 sequence (Q96EB6 whole entry): T2 sequence (whole entry)

[6] = target: T1, NAD-dependent protein deacetylase sirtuin-3, mitochondrial (Homo sapiens); test: Inhibition of human N-terminal GST-tagged SIRT3 (102 to 399 residues) expressed in Escherichia coli using Ac-Gln-Pro-Lys-Lys(but)-AMC (oxo-12) as substrate at 100 uM by fluorescence assay relative to control
[7] = target: T4, NAD-dependent protein deacetylase sirtuin-2 (Homo sapiens, UniProt Q8IXJ6); test: Inhibition of human C-terminal His-tagged SIRT2 (50 to 356 residues) expressed in Escherichia coli using Ac-Gln-Pro-Lys-Lys(pro)-AMC (oxo-11) as substrate by fluorescence assay
T4 sequence (Q8IXJ6 whole entry): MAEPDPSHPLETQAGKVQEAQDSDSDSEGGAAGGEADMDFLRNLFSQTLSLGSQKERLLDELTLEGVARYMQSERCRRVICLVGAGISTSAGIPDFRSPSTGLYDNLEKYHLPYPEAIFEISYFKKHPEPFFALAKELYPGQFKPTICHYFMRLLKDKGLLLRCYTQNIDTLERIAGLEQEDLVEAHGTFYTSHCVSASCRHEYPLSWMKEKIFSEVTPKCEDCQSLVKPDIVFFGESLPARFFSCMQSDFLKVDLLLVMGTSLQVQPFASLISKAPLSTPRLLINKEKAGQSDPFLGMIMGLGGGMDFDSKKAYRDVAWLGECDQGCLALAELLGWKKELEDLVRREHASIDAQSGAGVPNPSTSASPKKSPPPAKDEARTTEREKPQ

[8] = target: T2, NAD-dependent protein deacetylase sirtuin-1 (Homo sapiens); test: Inhibition of human recombinant N-terminal GST-tagged SIRT1 (193 to 741 residues) expressed in Escherichia coli using Ac-Gln-Pro-Lys-Lys(Ac)-AMC (oxo-10) as substrate at 100 uM by fluorescence assay relative to control
[9] = target: T2, NAD-dependent protein deacetylase sirtuin-1 (Homo sapiens); test: Inhibition of SIRT1 in HEK293 cells assessed as increase in p53 acetylation co-treated with TSA at 25 uM for 6 hrs by western blot analysis; type: cell-based
Method in brief: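 HEK293 cells exposed 6 h to compound at 25 μM together with TSA (1 μM). Whole-cell lysates immunoblotted for Ac-p53 (K382) and total p53. Ratio Ac-p53/p53 normalized to DMSO control. Two independent experiments in duplicate, SEM.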

[10] = target: T5, NAD-dependent protein deacetylase sirtuin-2 (Homo sapiens) (UniProt Q8IXJ6); test: Inhibition of human C-terminal His-tagged SIRT2 (50 to 356 residues) expressed in Escherichia coli using Ac-Gln-Pro-Lys-Lys(pro)-AMC (oxo-11) as substrate at 100 uM by fluorescence assay relative to control
T5 sequence (whole entry): T4 sequence (Q8IXJ6 whole entry)

[11] = Metabolic stability of compound in human serum assessed as drug degradation incubated for >10 mins measured after 90 mins by HPLC analysis; type: ADME, cell-free; conditions: 1.5 h
[12] = Metabolic stability of compound in human serum assessed as half life incubated for >10 mins measured after 90 mins by HPLC analysis; type: ADME, cell-free
[13] = target: T5, NAD-dependent protein deacetylase sirtuin-2 (Homo sapiens); test: Inhibition of human C-terminal His-tagged SIRT2 (50 to 356 residues) expressed in Escherichia coli using Ac-Gln-Pro-Lys-Lys(pro)-AMC (oxo-11) as substrate at 10 uM by fluorescence assay relative to control
[14] = target: T1, NAD-dependent protein deacetylase sirtuin-3, mitochondrial (Homo sapiens); test: Inhibition of human N-terminal GST-tagged SIRT3 (102 to 399 residues) expressed in Escherichia coli using Ac-Gln-Pro-Lys-Lys(but)-AMC (oxo-12) as substrate at 10 uM by fluorescence assay relative to control

Row | SMILES | Activity [1] | inhibition [4] | pIC50 [5] | inhibition [9] | half-life [12] [h] | also measured
1 | CCC(=S)NCCCC[C@H](NC(=O)[C@H](CCCCN)NC(=O)[C@@H]1CCCN1C(=O)[C@H](CCC(N)=O)NC(C)=O)C(=O)Nc1ccc2c(C)cc(=O)oc2c1 | Active | – | – | – | – | –
2 | CC(=O)N[C@@H](CCC(N)=O)C(=O)N1CCC[C@H]1C(=O)N[C@@H](CCCCN)C(=O)N[C@@H](CCCCNC(C)=S)C(=O)Nc1ccc2c(C)cc(=O)oc2c1 (Ac-QPK[Lys(Thioacetyl)]-{AMC}) | Active | – | – | – | – | –
3 | CCCC(=S)NCCCC[C@H](NC(=O)[C@H](CCCCN)NC(=O)[C@@H]1CCCN1C(=O)[C@H](CCC(N)=O)NC(C)=O)C(=O)Nc1ccc2c(C)cc(=O)oc2c1 | Active | – | – | – | – | –
4 | CCCC(=S)NCCCC[C@H](NC(=O)OCc1ccccc1)C(=O)N[C@@H](Cc1c[nH]c2ccccc12)C(=O)NC(C)C | – | Active | 6.27 | – | – | inhibition [2]: inactive; inhibition [3]: inactive; inhibition [6]: 10%; pIC50 [7]: 6.36
5 | CC(C)NC(=O)[C@H](Cc1c[nH]c2ccccc12)NC(=O)[C@H](CCCCNC(=O)C(F)(F)F)NC(=O)OCc1ccccc1 (Cbz-Lys(Tfa)-Trp-NHiPr) | – | inactive | – | inactive | – | inhibition [8]: 24%; inhibition [6]: 5%; inhibition [10]: 3%
6 | Cc1cc(C)nc(SCC(=O)Nc2ncc(Cc3cccc4ccccc34)s2)n1 | – | – | – | inactive | – | –
7 | CNC(=S)NCCCC[C@H](NC(=O)OCc1ccccc1)C(=O)N[C@@H](Cc1c[nH]c2ccccc12)C(=O)NC(C)C | – | Active | – | Active | < 1 | Activity [11]: Not Active
8 | CC(C)NC(=O)[C@H](Cc1c[nH]c2ccccc12)NC(=O)[C@H](CCCCNC(N)=S)NC(=O)OCc1ccccc1 | – | Active | 6.01 | – | > 7 | inhibition [13]: 28%; inhibition [14]: 2%
9 | CCNC(=S)NCCCC[C@H](NC(=O)OCc1ccccc1)C(=O)N[C@@H](Cc1c[nH]c2ccccc12)C(=O)NC(C)C | – | Active | 5.72 | – | < 1 | Activity [11]: Not Active; inhibition [13]: 71%; inhibition [14]: 2%
